Experimental findings from article PMC8103808 (Journal of medicinal chemistry, 2020) are described below.

The test system of assay [1] is U−118 MG cells. The experiment in a line: Colony formation assay with or without BSO pretreatment. It counts as cell-based, human. The note with it: BSO pretreatment 24 h. The procedure, abridged:
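U-118 MG cells grown in RPMI-1640 with 10% FBS were seeded at 600 cells/well and allowed to attach. Serial dilutions of buthionine sulfoximine were added 24 h later, with pretreatment overnight (24 h per legend), then serial dilutions of test compound. Cells were cultured 10–14 days until colonies formed, stained 1 h with crystal violet/formaldehyde/methanol, washed with water and imaged.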

Assay [2] concerns the target T1, PDIA1 (Homo sapiens, UniProt P07237). Briefly: Glutathione competition in PDI reductase assay. Particulars: 5 mM GSH. The class given is biochemical.
Assay [3] has as its target T2, PDI (Homo sapiens, UniProt P07237). Briefly: Protein mass spectrometry. The class given is binding. Particulars: 10 μM PDI, 100 μM DTT, 100 μM compound. In a few lines: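 Recombinant human PDI (10 μM) was incubated with 100 μM test compound and 100 μM DTT for 30 min before injection for Q-TOF intact-protein mass spectrometry to detect covalent adducts.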
The target of assay [4] is T2, PDI. The experiment in a line: Reversibility. It counts as biochemical. Particulars: for PDI activity recovery after dilution: compound concentrations 10 times that of the protein; for PDI activity recovery after 100-fold dilution: 50 μM compound with 40 μM PDI, 3 h at room temperature.
In assay [5] the target is T1, PDIA1. Briefly: PDI reductase assay. It counts as biochemical.
In assay [6] the test system is U−87 MG cells. The experiment in a line: MTT growth inhibition assay in U-87 MG cells. It counts as cell-based. The note with it: Homo sapiens, read-out: MTT (% inhibition at 30 μM). In a few lines:
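Cells were grown at 37 °C, 5% CO₂ in 10% FBS medium: DMEM for U-87 MG, RPMI-1640 for A-172. Duplicate wells of 3000–5000 cells were attached overnight, then exposed to 30 μM test compound for 72 h. MTT (3 mg/mL) was added for 4 h at 37 °C and formazan dissolved in DMSO before reading A570. Inhibition (%) = [1−(At−Ab)/(Ac−Ab)]×100.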
Background: Formazan colour is commonly taken as a measure of viable cells.

The target of assay [7] is T2, PDI. Briefly: Gel-based competition with fluorescent probe PACMA57. It counts as binding. The note with it: 100 μM compound.
Assay [8] addresses T2, PDI. Briefly: kinact/KI determination in PDI reductase assay with reduced PDI. The class given is biochemical.
Assay [9] deals with T2, PDI. The experiment in a line: Thermal shift assay. It counts as binding. Particulars: oxidized PDI; 100 μM compound.
Assay [10] deals with PDI b′ domain (Homo sapiens, UniProt P07237). Briefly: ANS spectral scan. The class given is binding. The note with it: 5 μM PDI, 100 μM compound. The procedure, abridged:
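Recombinant N-terminally His-tagged human PDI, expressed in E. coli BL21(DE3) and Ni-NTA purified, at 5 μM with 100 μM test compound or matching DMSO in TBS for 1 h at 37 °C. ANS then added and incubated 20 min at 25 °C in the dark. Fluorescence spectrum recorded at Ex 370 nm, Em 400–700 nm.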

The target of assay [11] is T3, PDIA3 (Homo sapiens, UniProt P30101).
T3 sequence (P30101 25-505): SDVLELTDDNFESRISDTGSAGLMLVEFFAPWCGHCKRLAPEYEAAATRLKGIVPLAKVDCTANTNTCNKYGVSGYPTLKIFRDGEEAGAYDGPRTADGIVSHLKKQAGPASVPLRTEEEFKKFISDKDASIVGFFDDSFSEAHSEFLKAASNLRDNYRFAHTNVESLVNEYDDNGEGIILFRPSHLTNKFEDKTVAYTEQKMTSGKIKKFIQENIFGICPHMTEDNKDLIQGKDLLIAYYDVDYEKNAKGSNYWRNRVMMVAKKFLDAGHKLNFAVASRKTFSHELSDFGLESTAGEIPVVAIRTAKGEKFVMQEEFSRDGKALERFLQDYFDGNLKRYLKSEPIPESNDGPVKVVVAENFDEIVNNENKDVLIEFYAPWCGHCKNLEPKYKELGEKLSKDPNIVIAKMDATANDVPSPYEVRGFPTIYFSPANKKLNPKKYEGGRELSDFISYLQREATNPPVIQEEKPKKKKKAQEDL
Briefly: PDI reductase assay with PDIA3. It counts as biochemical.

In assay [12] the target is PDI H256A mutant (Homo sapiens, UniProt P07237, H256A). Briefly: PDI reductase assay with H256A mutant. It counts as biochemical. Particulars: Histidine 256 in b′ domain mutated to alanine. The procedure, abridged: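 H256A PDI was made by site-directed mutagenesis, expressed in BL21(DE3) and purified like wild type. Enzyme (0.4 μM or 50 nM) was preincubated with test compound for 1 h at 37 °C in 100 mM sodium phosphate, 2 mM EDTA, 8 μM DTT, pH 7.0. DTT (500 μM; 125 μM for 50 nM enzyme) and 130 μM bovine insulin were added, and reduction proceeded at room temperature. Insulin B-chain aggregation was read at 620 nm, and activity calculated from ΔOD over 60 min (180 min for 50 nM).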

The target in assay [13] is T4, PDIA2 (Homo sapiens, UniProt Q13087).
T4 sequence (Q13087 22-525): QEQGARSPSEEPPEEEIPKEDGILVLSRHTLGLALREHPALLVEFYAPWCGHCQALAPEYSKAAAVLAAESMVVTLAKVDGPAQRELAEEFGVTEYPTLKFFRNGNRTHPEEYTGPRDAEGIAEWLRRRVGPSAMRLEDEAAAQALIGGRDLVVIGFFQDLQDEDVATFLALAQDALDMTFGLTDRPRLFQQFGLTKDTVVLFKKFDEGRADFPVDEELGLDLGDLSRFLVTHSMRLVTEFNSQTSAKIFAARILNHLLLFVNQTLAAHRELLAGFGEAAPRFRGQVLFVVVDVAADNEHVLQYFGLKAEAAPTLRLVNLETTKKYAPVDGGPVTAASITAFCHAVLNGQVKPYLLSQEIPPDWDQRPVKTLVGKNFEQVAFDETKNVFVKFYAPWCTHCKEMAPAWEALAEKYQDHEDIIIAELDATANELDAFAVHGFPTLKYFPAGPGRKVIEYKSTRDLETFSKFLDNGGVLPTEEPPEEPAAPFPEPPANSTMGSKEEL
Briefly: PDI reductase assay with PDIA2. It counts as biochemical.

Assay [14] deals with serum albumin (Bos taurus, UniProt P02769). Briefly: Gel-based binding in cell-free medium with fetal bovine serum. The note with it: cell-free medium supplemented with fetal bovine serum. In a few lines:
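Cell-free DMEM, with 10% FBS added, was incubated overnight at 37 °C with 20 μM BODIPY-labelled test compound. Binding to serum albumin was assessed by in-gel imaging of the labelled protein.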

Assay [15] has as its target T1, PDIA1. The experiment in a line: Gel-based binding assay with recombinant PDIA1. Particulars: recombinant protein. In a few lines:
(§1)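 Each protein at 3.5 µM in CelLytic M buffer was incubated with BODIPY-labelled test compound overnight at room temperature. PDIA1 and PDIA2 are recombinant human; PDIA1 is His-tagged and expressed in E. coli BL21(DE3). Samples were boiled in Laemmli or non-reducing sample buffer, resolved on 10% polyacrylamide gels, and imaged immediately for labelled protein.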

The target in assay [16] is T3, PDIA3. The experiment in a line: Gel-based binding assay with recombinant PDIA3. Particulars: recombinant protein. The procedure, abridged:
as §1

Assay [17] concerns the target BSA (Bos taurus, UniProt P02769). Briefly: Gel-based binding assay with BSA. More on the design: species or system bovine. In a few lines:
as §1

Assay [18] concerns the target T4, PDIA2. Briefly: Gel-based binding assay with recombinant PDIA2. Particulars: recombinant protein. The procedure, abridged:
as §1

“Also recorded” adds a separate entry of the source.

T2 sequence (P07237 18-508): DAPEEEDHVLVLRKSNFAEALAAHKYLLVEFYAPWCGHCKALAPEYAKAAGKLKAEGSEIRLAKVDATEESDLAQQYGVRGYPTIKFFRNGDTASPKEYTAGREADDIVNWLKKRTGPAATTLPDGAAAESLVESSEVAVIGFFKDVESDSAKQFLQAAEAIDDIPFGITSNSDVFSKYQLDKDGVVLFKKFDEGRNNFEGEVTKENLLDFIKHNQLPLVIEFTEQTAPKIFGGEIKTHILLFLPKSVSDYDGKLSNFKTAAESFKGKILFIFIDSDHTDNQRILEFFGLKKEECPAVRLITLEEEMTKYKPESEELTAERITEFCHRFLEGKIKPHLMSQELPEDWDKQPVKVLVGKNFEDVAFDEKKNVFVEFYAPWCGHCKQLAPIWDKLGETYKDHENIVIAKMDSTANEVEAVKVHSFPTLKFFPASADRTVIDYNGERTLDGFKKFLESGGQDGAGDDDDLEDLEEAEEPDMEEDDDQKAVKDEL
T1 sequence (P07237 18-508): as above
Chain of PDI H256A mutant (P07237 18-508 H256A): as the sequence (P07237 18-508) above, with H239A counted along it
Chain of PDI b′ domain (P07237 18-508): as the sequence (P07237 18-508) above
Chain of serum albumin (P02769 25-607): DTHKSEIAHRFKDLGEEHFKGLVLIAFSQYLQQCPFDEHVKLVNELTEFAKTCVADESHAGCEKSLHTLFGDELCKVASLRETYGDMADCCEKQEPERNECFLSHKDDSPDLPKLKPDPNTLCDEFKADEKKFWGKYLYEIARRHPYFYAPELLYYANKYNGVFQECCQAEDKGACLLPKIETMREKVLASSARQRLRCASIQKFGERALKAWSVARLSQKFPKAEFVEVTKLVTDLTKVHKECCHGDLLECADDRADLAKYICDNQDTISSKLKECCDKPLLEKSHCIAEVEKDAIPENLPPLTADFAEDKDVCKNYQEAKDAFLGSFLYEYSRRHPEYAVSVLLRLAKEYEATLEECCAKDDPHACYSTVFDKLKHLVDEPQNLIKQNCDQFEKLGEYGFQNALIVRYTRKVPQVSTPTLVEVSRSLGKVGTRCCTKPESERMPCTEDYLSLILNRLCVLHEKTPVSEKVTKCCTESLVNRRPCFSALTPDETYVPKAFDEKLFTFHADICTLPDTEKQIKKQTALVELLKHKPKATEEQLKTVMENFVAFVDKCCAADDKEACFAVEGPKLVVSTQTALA
Chain of BSA (P02769 25-607): as above

Consider `Oc1c(C(c2ccc(F)cc2)N2CCN(C(c3ccc(F)cc3)c3ccc4cncnc4c3O)CC2)ccc2cncnc12` (centres unmarked) [5d dimer], for which the “potency in colony formation assay, dependence on BSO” value in assay [1] is “more potent and its potency was not dependent on BSO addition”. For the same compound, in [2], the “PDI inhibition in the presence of competing glutathione” value (shortened to “PDI inhibition in the presence”) is reported as “less sensitive to glutathione competition than the monomer”. For the same compound, the “covalent binding to PDI by mass spectrometry” value (from here on “covalent binding to PDI”) in assay [3] was “bound to PDI”.
Regarding `Oc1c(C(c2ccc(F)cc2)N2CCNCC2)ccc2cncnc12` (centres unmarked) [5d, 7-((4-Fluorophenyl)(piperazin-1-yl)methyl)quinazolin-8-ol], the “potency in colony formation assay, dependence on BSO” value in [1] is recorded as “more sensitive to BSO addition”. Also, the “PDI inhibition in the presence” value in [2] was “maintained potency”. Further, the “covalent binding to PDI” value in assay [3] is given as “bound to PDI”.
Regarding `COc1cccc(C(c2cc3c(cc2O)OCO3)N2CCOCC2)c1OC` (centres unmarked) [6a, 6-((2,3-Dimethoxyphenyl)(morpholino)methyl)benzo[d][1,3]dioxol-5-ol], in assay [3], the “covalent binding to PDI” value was “bound reduced PDI at three sites”. The “PDI activity recovery after dilution” value in assay [4] is listed as “too active at this ratio”.
Regarding `Oc1cc2c(cc1C(c1ccc(F)cc1)N1CCCCC1)CCC2` (centres unmarked) [6f, 6-((4-Fluorophenyl)(piperidin-1-yl)methyl)-2,3-dihydro-1H-inden-5-ol], in assay [5], the “PDI inhibition in the PDI reductase assay (in words)” value was “completely lost activity”. For the same compound, the inhibition – broadly, the share of the control response that was lost under treatment – at 30 µM in assay [6] came out at 13%. The “covalent binding to PDI” value in assay [3] is given as “did not demonstrate covalent binding to PDI”. The “competition with PACMA57 for binding to PDI” value in [7] was “did not compete with PACMA57”.
As to `Oc1cc2c(cc1C(c1ccc(F)cc1)N1CCCCC1)CCCC2` (centres unmarked) [6g, 3-((4-Fluorophenyl)(piperidin-1-yl)methyl)-5,6,7,8-tetrahydronaphthalen-2-ol], in [5], the “PDI inhibition in the PDI reductase assay (in words)” value was “completely lost activity”. Moreover, in assay [6], the inhibition at 30 µM is 0%.
`COC(=O)C1(C)c2[nH]c3ccccc3c2CCN1C(=O)CCl` (centres unmarked) [16F16]: in assay [8], the kinact/KI (commonly the maximal inactivation rate divided by the concentration that gives half of it) amounted to 170 M⁻¹ s⁻¹.
Take `COc1ccc(C(c2cc3c(cc2O)OCO3)N2CCOCC2)cc1OC` (centres unmarked) [AS15]: in assay [9], the “stabilization of PDI to thermal degradation” value (“stabilization of PDI” below) is given as “did not stabilize PDI to thermal degradation”. Besides, in assay [10], the “competition with ANS fluorescence” value was “did not lower the fluorescence of ANS”. Further, the “inhibition of PDIA3 activity” value in assay [11] is on record as “could also inhibit PDIA3 activity”. Besides, the “activity against H256A mutant PDI” value in assay [12] is listed as “retained their activity”. For the same compound, the “inhibition of PDIA2 activity” value in [13] is “inhibited activity of PDIA2”. For the same compound, the kinact/KI in assay [8] is 2600 M⁻¹ s⁻¹. Besides, in [4], the “PDI activity recovery after 100-fold dilution” value is “did not maintain the characteristics of the high concentration of inhibitor after dilution” and the “PDI activity recovery after dilution” value is listed as “behave like the expected irreversible inhibitor”.
Regarding `N#Cc1cccc(/C=C/C(=O)c2ccc(O)cc2)c1` [BAP2, reference compound], the “PDI inhibition in the presence” value in [2] is recorded as “remained active”.
Take `Oc1c(C(Nc2ccccn2)c2ccc(Cl)cc2)ccc2cccnc12` (centres unmarked) [CD343]: in [9], the “stabilization of PDI” value is “did not stabilize PDI to thermal degradation”. For the same compound, the “competition with ANS fluorescence” value in assay [10] is listed as “did not lower the fluorescence of ANS”. Besides, the “activity against H256A mutant PDI” value in assay [12] is given as “retained their activity”. Also, the “inhibition of PDIA2 activity” value in assay [13] was “inhibited activity of PDIA2”. Further, in [4], the “PDI activity recovery after 100-fold dilution” value is “did not maintain the characteristics of the high concentration of inhibitor after dilution” and the “PDI activity recovery after dilution” value is given as “too active at this ratio”.
Take `C#CC(=O)N(c1ccc(OC)cc1OC)C(C(=O)NCC(=O)OCC)c1cccs1` (centres unmarked) [PACMA31, reference compound]: the “stabilization of PDI” value in [9] is given as “did not stabilize PDI to thermal degradation”. In addition, in assay [8], the kinact/KI worked out at 200 M⁻¹ s⁻¹.
Take `CN(C)c1ccc(C(Nc2ncccn2)c2cc3c(cc2O)OCO3)cc1` (centres unmarked) [compound 14, 6-((4-(Dimethylamino)phenyl)(pyrimidin-2-ylamino)methyl)benzo[d][1,3]dioxol-5-ol]: the “PDI inhibition in the presence” value in assay [2] was “maintained potency”.
As for `CC1=CC(C)=[N+]2C1=C(c1ccc(NC(=O)c3ccc(C(c4cc5c(cc4O)OCO5)N4CCCCC4)cc3)cc1)c1c(C)cc(C)n1[B-]2(F)F` (centres unmarked) [compound 15, N-(4-(5,5-Difluoro-1,3,7,9-tetramethyl-5H-4λ^4,5λ^4-dipyrrolo[1,2-c:2’,1’-f][1,3,2]diazaborinin-10-yl)phenyl)-4-((6-hydroxybenzo[d][1,3]dioxol-5-yl)(piperidin-1-yl)methyl)benzamide], the “PDI inhibition in the PDI reductase assay (in words)” value in [5] was “did not inhibit PDI activity”. In addition, in [14], the “binding to serum albumin” value was “bound to serum albumin”.
On to `CC1=CC(C)=[N+]2C1=C(c1ccc(C(=O)NCCNC(=O)c3ccc(C(c4cc5c(cc4O)OCO5)N4CCCCC4)cc3)cc1)c1c(C)cc(C)n1[B-]2(F)F` (centres unmarked) [compound 16], for which the “binding to PDIA1” value in [15] is recorded as “covalently binds; also recorded: bound”. Also, the “binding to PDIA3” value in assay [16] is “bound”. For the same compound, the “binding to BSA” value in assay [17] is listed as “bound”. Also, in [18], the “binding to PDIA2” value is on record as “bound”. Further, the “binding to serum albumin” value in [14] is given as “bound to serum albumin”.
Take `O=c1c(O[C@@H]2O[C@H](CO)[C@@H](O)[C@H](O)[C@H]2O)c(-c2ccc(O)c(O)c2)oc2cc(O)cc(O)c12` [isoquercetin, reference compound]: the “PDI inhibition in the presence” value in assay [2] was “remained active”.
